Data set [1] concerns the target CDK3/Cyclin E (Homo sapiens) (UniProt P24864+Q00526). The data set can be described thus: Inhibition of CDK3/Cyclin E (unknown origin) at 1 uM using histone H1 as substrate preincubated for 20 mins followed by 33P-ATP addition and measured after 2 hrs by filter binding method. It counts as protein-complex assay. The method, boiled down: (§1)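 Radiometric filter-binding kinase assay at 10 μM ATP in pH 7.5 HEPES buffer with MgCl₂, EGTA, Brij35, BSA, Na₃VO₄, DTT and 1% DMSO. Compound was preincubated with kinase for 20 min at rt, then ³³P-ATP was added and the reaction ran 2 h at rt. Substrate was histone H1 at 20 μM, except myelin basic protein at 20 μM for CDK7/cyclin H and a peptide at 20 μM for CDK9/cyclin T1. Single dose, in duplicate.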

The target of data set [2] is CDK2/Cyclin A2 (Homo sapiens) (UniProt P24941+P20248). As to the kind of experiment: Inhibition of human N-terminal GST-tagged CDK2 (1 to 298 residues)/Cyclin A (174 to 432 residues) expressed in Escherichia coli Turner (DE3) cells assessed as reduction in ADP formation at 1 uM using PKTPKKAKKL as substrate by resorufin dye based fluorescence assay.
Data set [3] concerns the target Cyclin-dependent kinase 5/CDK5 activator 1 (Homo sapiens) (UniProt Q00535+Q15078). The data set can be described thus: Inhibition of CDK5/p25 (unknown origin) at 1 uM using histone H1 as substrate preincubated for 20 mins followed by 33P-ATP addition and measured after 2 hrs by filter binding method. It counts as protein-complex assay. Summed up:
as §1

Data set [4] has as its target Cyclin-dependent kinase 1/cyclin B1 (Homo sapiens) (UniProt P06493+P14635). As to the kind of experiment: Inhibition of CDK1/Cyclin B (unknown origin) at 1 uM using histone H1 as substrate preincubated for 20 mins followed by 33P-ATP addition and measured after 2 hrs by filter binding method. It counts as protein-complex assay. Summed up:
as §1

The species named for data set [5] is Homo sapiens. The data set can be described thus: Inhibition of CDK9/Cyclin T1 (unknown origin) at 1 uM using KTFCGTPEYLAPEVRREPRILSEEEQEMFRDFDYIAD as substrate preincubated for 20 mins followed by 33P-ATP addition and measured after 2 hrs by filter binding method. The method, boiled down: as §1
The target of data set [6] is CDK6/cyclin D1 (Homo sapiens) (UniProt P24385+Q00534). As to the kind of experiment: Inhibition of CDK6/Cyclin D1 (unknown origin) at 1 uM using RB protein as substrate preincubated for 20 mins followed by 33P-ATP addition and measured after 2 hrs by filter binding method.
Data set [7] addresses Cyclin-dependent kinase 4/cyclin D1 (Homo sapiens) (UniProt P11802+P24385). The data set can be described thus: Inhibition of CDK4/Cyclin D1 (unknown origin) at 1 uM using RB protein as substrate preincubated for 20 mins followed by 33P-ATP addition and measured after 2 hrs by filter binding method. The class given is protein-complex assay. The method, boiled down: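 Radiometric filter-binding assay of CDK4/cyclin D1 using RB protein at 3 μM and ATP at 10 μM in pH 7.5 HEPES buffer with 1% DMSO. Compound was preincubated for 20 min at rt, then ³³P-ATP was added and the reaction ran 2 h at rt, with spotting on P81 paper. Single dose, in duplicate.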

Data set [8] has as its target Cyclin-dependent kinase 2/cyclin E1 (Homo sapiens) (UniProt P24864+P24941). As to the kind of experiment: Inhibition of CDK1/Cyclin E (unknown origin) at 1 uM using histone H1 as substrate preincubated for 20 mins followed by 33P-ATP addition and measured after 2 hrs by filter binding method. It counts as protein-complex assay. Summed up: as §1
Data set [9] deals with CDK1/Cyclin A (Homo sapiens) (UniProt P06493+P20248). As to the kind of experiment: Inhibition of CDK1/CyclinA (unknown origin) at 1 uM using histone H1 as substrate preincubated for 20 mins followed by 33P-ATP addition and measured after 2 hrs by filter binding method. The class given is protein-complex assay. The method, boiled down: as §1
Sequence of CDK1/Cyclin A (Homo sapiens) (P06493 whole entry, looked up): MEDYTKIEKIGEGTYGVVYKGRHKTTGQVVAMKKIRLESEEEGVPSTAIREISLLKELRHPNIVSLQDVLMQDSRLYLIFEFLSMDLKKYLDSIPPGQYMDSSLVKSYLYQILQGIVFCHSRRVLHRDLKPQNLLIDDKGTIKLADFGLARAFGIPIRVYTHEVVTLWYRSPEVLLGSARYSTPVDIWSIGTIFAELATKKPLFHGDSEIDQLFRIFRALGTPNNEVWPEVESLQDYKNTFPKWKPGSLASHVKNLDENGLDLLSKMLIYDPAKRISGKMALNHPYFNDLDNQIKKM
Sequence of CDK1/Cyclin A (Homo sapiens) (P20248 whole entry, looked up): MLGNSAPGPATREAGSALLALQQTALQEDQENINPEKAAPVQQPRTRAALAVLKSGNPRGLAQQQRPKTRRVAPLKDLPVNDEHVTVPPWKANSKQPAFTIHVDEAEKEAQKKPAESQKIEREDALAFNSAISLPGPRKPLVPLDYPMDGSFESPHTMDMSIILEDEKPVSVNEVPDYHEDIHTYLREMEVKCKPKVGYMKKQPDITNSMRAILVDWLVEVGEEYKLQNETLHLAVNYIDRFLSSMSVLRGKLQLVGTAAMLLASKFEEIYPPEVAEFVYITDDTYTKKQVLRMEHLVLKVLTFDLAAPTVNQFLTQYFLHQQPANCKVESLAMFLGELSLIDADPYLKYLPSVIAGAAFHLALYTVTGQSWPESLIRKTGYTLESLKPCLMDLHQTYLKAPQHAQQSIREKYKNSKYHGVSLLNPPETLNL
In data set [10] the target is CDK2/Cyclin O (Homo sapiens) (UniProt P24941+P22674). The data set can be described thus: Inhibition of CDK1/Cyclin-O (unknown origin) at 1 uM using histone H1 as substrate preincubated for 20 mins followed by 33P-ATP addition and measured after 2 hrs by filter binding method. It counts as protein-complex assay. Summed up:
as §1

The target of data set [11] is CDK2/Cyclin A1 (Homo sapiens) (UniProt P24941+P78396). As to the kind of experiment: Inhibition of CDK2/Cyclin A1 (unknown origin) at 1 uM using histone H1 as substrate preincubated for 20 mins followed by 33P-ATP addition and measured after 2 hrs by filter binding method. It counts as protein-complex assay. The method, boiled down: as §1
Data set [12] has as its target Cyclin-dependent kinase 7/ cyclin H (Homo sapiens) (UniProt P51946+P50613). As to the kind of experiment: Inhibition of CDK7/Cyclin H (unknown origin) at 1 uM using myelin basic protein as substrate preincubated for 20 mins followed by 33P-ATP addition and measured after 2 hrs by filter binding method. The class given is protein-complex assay. The method, boiled down: as §1

Data set [13] in a line: Permeability across apical to basolateral side in MDCK cells assessed as drug recovery at 1 uM after 2 hrs by LC-MS/MS analysis. To be noted: dog. The class given is ADME, cell-based, Canis lupus familiaris. The method, boiled down:
(§2)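 MDCK monolayers were washed twice with pre-warmed HBSS (10 mM HEPES, pH 7.4) and equilibrated for 30 min at 37 °C. Compound at 1 μM in HBSS (0.5% DMSO final) was added to the apical or the basolateral donor side. After 2 h at 37 °C, donor and receiver samples were quenched in cold methanol with internal standards and analysed by LC-MS/MS. Runs were in duplicate; 100 μM Lucifer Yellow checked monolayer integrity.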

A short description of data set [14]: Apparent permeability across apical to basolateral side in MDCK cells at 1 uM after 2 hrs by LC-MS/MS analysis. It counts as ADME, cell-based, Canis lupus familiaris. To be noted: dog. The method, boiled down:
as §2

For data set [15], the target named is CDK2/Cyclin A1 (Homo sapiens, UniProt P24941). The data set can be described thus: Inhibition of CDK2/Cyclin A1 (unknown origin) using histone H1 as substrate preincubated for 20 mins followed by 33P-ATP addition and measured after 2 hrs by filter binding method. The class given is protein-complex assay.
Data set [16] concerns the target Cyclin-dependent kinase 2/cyclin E1 (Homo sapiens, UniProt P24941). As to the kind of experiment: Inhibition of CDK2/Cyclin E (unknown origin) using histone H1 as substrate preincubated for 20 mins followed by 33P-ATP addition and measured after 2 hrs by filter binding method. It counts as protein-complex assay.
The nature of data set [17]: Apparent permeability across basolateral to apical side in MDCK cells at 1 uM after 2 hrs by LC-MS/MS analysis. The class given is ADME, cell-based, Canis lupus familiaris. To be noted: dog. The method, boiled down:
as §2

Data set [18] deals with Heat shock protein HSP90 (Homo sapiens) (UniProt P07900+P08238). As to the kind of experiment: Inhibition of HSP90 (unknown origin). The class given is protein assay.
The target in data set [19] is CDK2/Cyclin A2 (Homo sapiens, UniProt P24941). The data set can be described thus: Inhibition of human N-terminal GST-tagged CDK2 (1 to 298 residues)/Cyclin A (174 to 432 residues) expressed in Escherichia coli Turner (DE3) cells assessed as reduction in ADP formation using PKTPKKAKKL as substrate by resorufin dye based fluorescence assay.
Data set [20] addresses CDK2/Cyclin O (Homo sapiens, UniProt P22674+P24941). The data set can be described thus: Inhibition of CDK2/Cyclin-O (unknown origin) using histone H1 as substrate preincubated for 20 mins followed by 33P-ATP addition and measured after 2 hrs by filter binding method. The class given is protein-complex assay.
Data set [21] is described as follows: Permeability across basolateral to apical side in MDCK cells at 1 uM after 2 hrs by LC-MS/MS analysis. It counts as ADME, cell-based, Canis lupus familiaris. To be noted: dog. Summed up:
as §2

Data set [22] is described as follows: Efflux ratio of apparent permeability across basolateral to apical side over apical to basolateral side in MDCK cells at 1 uM after 2 hrs by LC-MS/MS analysis. It counts as ADME, cell-based, Canis lupus familiaris. The following applies: dog. Summed up: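 MDCK monolayers washed twice with pre-warmed HBSS (10 mM HEPES, pH 7.4) and equilibrated 30 min at 37 °C. 1 μM working solution (0.5% DMSO final) added to apical or basolateral donor side, 37 °C for 2 h, run in duplicate. Donor and receiver samples quenched in cold methanol with internal standards and quantified by LC-MS/MS. Monolayer integrity checked by Lucifer Yellow (100 μM) leakage.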

Data set [23] relates to MCF7. As to the kind of experiment: Antiproliferative activity against human MCF7 cells assessed as reduction in cell viability up to 200 uM after 72 hrs by alamarBlue assay. To be noted: dose microM <=200, time 72.0 hrs. The class given is functional, cell-based. The method, boiled down:
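MCF-7 cells seeded at 5000 per well and incubated overnight at 37 °C, 5% CO₂, then exposed to 8 concentrations from 0.00256 μM to 200 μM for 72 h. alamarBlue was then added and incubated 90 min at 37 °C. Proliferating cells were read by fluorescence (ex 530 nm, em 590 nm). Staurosporine served as positive control.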

Here are results for two compounds from ChEMBL document CHEMBL4732187, “Tetrahydroindazole inhibitors of CDK2/cyclin complexes” (Eur J Med Chem, 2021).

Structures are written as SMILES. Activity calls are given as the source filed them. The calls are words filed in the database; no cut-off is given here.

Sequence of CDK3/Cyclin E (Homo sapiens) (P24864 whole entry, looked up): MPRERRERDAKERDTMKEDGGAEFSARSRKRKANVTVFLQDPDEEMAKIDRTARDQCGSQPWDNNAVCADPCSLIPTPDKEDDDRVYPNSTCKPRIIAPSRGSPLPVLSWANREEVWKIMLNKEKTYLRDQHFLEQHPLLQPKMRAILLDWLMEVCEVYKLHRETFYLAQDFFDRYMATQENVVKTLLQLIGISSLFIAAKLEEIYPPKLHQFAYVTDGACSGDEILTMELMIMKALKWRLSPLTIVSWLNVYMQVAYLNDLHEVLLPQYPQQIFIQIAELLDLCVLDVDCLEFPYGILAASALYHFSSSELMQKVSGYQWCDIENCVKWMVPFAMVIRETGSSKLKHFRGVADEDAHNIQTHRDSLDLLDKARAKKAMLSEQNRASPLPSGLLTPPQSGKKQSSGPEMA
Sequence of CDK3/Cyclin E (Homo sapiens) (Q00526 whole entry, looked up): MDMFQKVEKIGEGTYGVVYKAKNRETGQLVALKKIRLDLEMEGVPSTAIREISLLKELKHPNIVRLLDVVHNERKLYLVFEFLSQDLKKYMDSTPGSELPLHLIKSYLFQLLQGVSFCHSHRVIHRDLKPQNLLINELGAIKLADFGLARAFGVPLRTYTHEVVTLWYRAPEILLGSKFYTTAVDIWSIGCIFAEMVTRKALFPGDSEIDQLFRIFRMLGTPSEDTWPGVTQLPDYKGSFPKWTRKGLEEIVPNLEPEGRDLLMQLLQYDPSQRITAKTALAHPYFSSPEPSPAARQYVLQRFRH
Sequence of Cyclin-dependent kinase 1/cyclin B1 (Homo sapiens) (P06493 whole entry, looked up): as the sequence (P06493 whole entry, looked up) above
Sequence of Cyclin-dependent kinase 1/cyclin B1 (Homo sapiens) (P14635 whole entry, looked up): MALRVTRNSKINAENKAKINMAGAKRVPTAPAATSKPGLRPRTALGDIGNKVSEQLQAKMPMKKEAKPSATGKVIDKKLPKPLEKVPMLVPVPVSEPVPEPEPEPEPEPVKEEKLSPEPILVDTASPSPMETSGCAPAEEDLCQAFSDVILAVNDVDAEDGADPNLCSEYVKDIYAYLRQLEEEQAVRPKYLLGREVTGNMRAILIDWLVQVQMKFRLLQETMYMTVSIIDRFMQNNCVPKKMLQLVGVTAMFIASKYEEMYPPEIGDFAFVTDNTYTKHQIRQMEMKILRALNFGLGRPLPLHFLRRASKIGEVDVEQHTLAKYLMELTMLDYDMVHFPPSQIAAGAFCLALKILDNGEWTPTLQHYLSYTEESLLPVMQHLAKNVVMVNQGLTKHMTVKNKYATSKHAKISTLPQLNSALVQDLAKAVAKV
Sequence of Cyclin-dependent kinase 5/CDK5 activator 1 (Homo sapiens) (Q00535 whole entry): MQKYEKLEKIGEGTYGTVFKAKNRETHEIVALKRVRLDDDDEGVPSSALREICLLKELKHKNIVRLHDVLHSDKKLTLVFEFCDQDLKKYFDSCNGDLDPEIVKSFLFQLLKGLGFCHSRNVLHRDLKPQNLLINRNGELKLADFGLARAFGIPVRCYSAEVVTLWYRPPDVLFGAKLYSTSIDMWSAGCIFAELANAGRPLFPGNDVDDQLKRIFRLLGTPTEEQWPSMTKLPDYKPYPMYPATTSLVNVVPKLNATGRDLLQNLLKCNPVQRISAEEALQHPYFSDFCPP
Sequence of Cyclin-dependent kinase 5/CDK5 activator 1 (Homo sapiens) (Q15078 99-307 partner limits assumed): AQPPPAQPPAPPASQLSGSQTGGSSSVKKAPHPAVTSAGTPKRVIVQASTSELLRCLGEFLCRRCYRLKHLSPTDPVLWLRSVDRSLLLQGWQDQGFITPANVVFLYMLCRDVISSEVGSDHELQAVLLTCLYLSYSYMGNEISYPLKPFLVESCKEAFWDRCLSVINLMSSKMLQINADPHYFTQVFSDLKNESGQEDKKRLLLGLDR

`Cc1nn(-c2ccccn2)c2c1C(=O)CC(C)C2Br` (cis isomer): the inhibition result in [1], in data set [2], in [3], in data set [4], in data set [5] and in data set [6] was “inactive” throughout. The inhibition entry in data set [7], in [8], in data set [9], in data set [10], in data set [11] and in data set [12] was “inactive” throughout.
The term Papp A→B denotes the apparent permeability from the apical to the basolateral side of a cell layer. The IC50 is the concentration at which inhibition is half-maximal. Broadly, the Papp B→A is the apparent permeability from the basolateral to the apical side of a cell layer. Take `Cc1nn(-c2ccccn2)c2c1C(=O)CC(C)(C)C2Br` (stereo not drawn): the Drug recovery is 52.4% in data set [13] and 49.8% in [21]. Also, in [14], the Papp A→B at 2 h, 1 µM came out at 20.1 ×10⁻⁶ cm/s. Also, the half-maximal inhibitory concentration (IC50) came out at 134 nM in [15], 27.4 nM in [16], 2600 nM in [19] and 108 nM in data set [20]. Besides, the Papp B→A at 2 h, 1 µM in data set [17] was determined as 9.52 ×10⁻⁶ cm/s. The inhibition entry in data set [18] was “inactive”. Moreover, the Ratio in data set [22] was found to be 0.47. In data set [23], the result was inactive.
